Data taken from ChEMBL document CHEMBL1141042, “Correlation of cytotoxic activity of betulinines and their hydroxy analogues” (Bioorg Med Chem Lett, 2005).
pIC50: −log10 of the molar value.

Experiments:
Format in all cases: functional, cell-based
K562 [1] = assay: Concentration required to kill 50 % of human paclitaxel-resistant subline of K562 cells (K-562-Tax); details: for pIC50: Homo sapiens, K562, read-out: IC50; for IC50: k562
Method in brief: (§1)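 MTT assay. Cells at 2500–30,000/well were preincubated 24 h at 37 C, 5% CO2. Fourfold dilutions of compound in 10% DMSO were added, in duplicate, and exposure ran 72 h at 37 C. MTT was then added for 1–4 h, formazan was dissolved in 10% SDS (pH 5.5) overnight, and OD was read at 540 nm. Survival was calculated versus control wells, with IC50 from dose–response curves.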

PC-3 = assay: Concentration required to kill 50 % of human prostate cancer PC3 cells; details: for pIC50: Homo sapiens, PC-3, read-out: IC50; for IC50: pc-3; method in brief: as §1
K562 [2] = assay: Concentration required to kill 50 % of human chronic myelogenous leukemia cell line K562; details: for pIC50: Homo sapiens, K562, read-out: IC50; for IC50: k562; method in brief: as §1
HT-29 = assay: Concentration required to kill 50 % of human colon cancer cell line HT-29; details: for pIC50: Homo sapiens, HT-29, read-out: IC50; for IC50: ht-29; method in brief: as §1
CCRF-CEM = assay: Concentration required to kill 50 % of human T-lymphoblastic leukemia cell line (CEM); details: for pIC50: Homo sapiens, CCRF-CEM, read-out: IC50; for IC50: ccrf-cem; method in brief: as §1
SK-MEL-2 = assay: Concentration required to kill 50 % of human melanoma SK-MEL2 cells; details: for IC50: sk-mel-2; for pIC50: Homo sapiens, SK-MEL-2, read-out: IC50; method in brief: as §1

| SMILES | pIC50 (K562 [1]) | pIC50 (PC-3) | pIC50 (K562 [2]) | pIC50 (HT-29) | pIC50 (CCRF-CEM) | IC50 (SK-MEL-2) [uM l-1] | pIC50 (SK-MEL-2) | IC50 (K562 [1]) [uM l-1] | IC50 (PC-3) [uM l-1] | IC50 (HT-29) [uM l-1] | IC50 (CCRF-CEM) [uM l-1] | IC50 (K562 [2]) [uM l-1] |
| --- | --- | --- | --- | --- | --- | --- | --- | --- | --- | --- | --- | --- |
| CC(C)C1=C2C3CCC4[C@@]5(C)CC[C@H](O)C(C)(C)C5CC[C@@]4(C)[C@]3(C)CC[C@@]2(C(=O)OCc2ccccc2)CC1=O (some centres not stated) | 4.55 | 4.43 | 4.57 | 4.68 | 4.59 | 156 |  |  |  |  |  |  |
| COC(=O)[C@@]12CC[C@]3(C)C(CCC4[C@@]5(C)CC[C@H](OC(C)=O)C(C)(C)C5CC[C@]43C)C1=C(C(C)C)C(=O)C2=O (some centres not stated) | 4.44 | 4.47 | 4.54 | 4.48 | 4.80 |  | 4.06 |  |  |  |  |  |
| CC(=O)O[C@H]1CC[C@@]2(C)C(CC[C@]3(C)C2CCC2C4=C(C(C)C)C(=O)C[C@]4(CO)CC[C@]23C)C1(C)C (some centres not stated) | 4.46 | 4.41 | 4.43 | 4.48 | 4.55 |  | 4.08 |  |  |  |  |  |
| CCOC(=O)[C@@]12CC[C@]3(C)C(CCC4[C@@]5(C)CC[C@H](OC(C)=O)C(C)(C)C5CC[C@]43C)C1=C(C(C)C)C(=O)C2 (some centres not stated) |  |  | 4.23 |  |  | 216 |  | 206 | 244 | 224 | 102 |  |
| CC(C)C1=C2C3CCC4[C@@]5(C)CC[C@H](O)C(C)(C)C5CC[C@@]4(C)[C@]3(C)CC[C@@]2(C(=O)O)CC1=O (some centres not stated) | 4.47 | 4.40 | 4.52 | 4.48 | 4.54 | 160 |  |  |  |  |  |  |
| COC(=O)[C@@]12CC[C@]3(C)C(CCC4[C@@]5(C)CC[C@H](O)C(C)(C)C5CC[C@]43C)C1=C(C(C)C)C(=O)C2 (some centres not stated) | 4.44 | 4.42 | 4.42 | 4.42 | 4.59 |  | 4.10 |  |  |  |  |  |
| CC(=O)OC[C@@]1(C(=O)O)CC[C@]2(C)C(CCC3[C@@]4(C)CC[C@H](OC(=O)CCl)C(C)(C)C4CC[C@]32C)C1=O (some centres not stated) | 6.40 | 5.64 | 6.70 | 5.44 | 6.00 |  | 5.89 |  |  |  |  |  |
| C=C1CC[C@]2(C)C(CCC3[C@@]4(C)CC[C@H](OC(C)=O)C(C)(C)C4CC[C@]32C)C1=O (some centres not stated) | 5.96 |  | 6.40 |  |  |  | 5.68 |  | 143 | 129 | > 250 |  |
| CC(=O)OC[C@@]12CC[C@]3(C)C(CCC4[C@@]5(C)CC[C@H](OC(=O)CCl)C(C)(C)C5CC[C@]43C)C1=C(C(C)C)C(=O)OC2=O (some centres not stated) |  |  |  |  |  | 121 |  | 220 | 250 | 216 | 162 | 181 |
| CC(C)C1=C2C3CCC4[C@@]5(C)CC[C@H](O)C(C)(C)C5CC[C@@]4(C)[C@]3(C)CC[C@@]2(CO)CC1=O (some centres not stated) |  |  |  |  |  | > 250 |  | > 250 | > 250 | > 250 | > 250 | > 250 |
| CC(=O)OC[C@@]12CC[C@]3(C)C(CCC4[C@@]5(C)CC[C@H](OC(=O)CCl)C(C)(C)C5CC[C@]43C)C1=C(C(C)C)C(=O)C2 (some centres not stated) | 4.01 |  |  |  | 4.36 | 229 |  |  | 242 | 110 |  | 110 |
| CC(=O)O[C@H]1CC[C@@]2(C)C(CC[C@]3(C)C2CCC2C4=C(C(C)C)C(=O)C[C@]4(C(=O)OCc4ccccc4)CC[C@]23C)C1(C)C (some centres not stated) |  |  |  |  |  | 250 |  | 250 | 250 | 250 | 250 | 245 |
| CCOC(=O)[C@@]12CC[C@]3(C)C(CCC4[C@@]5(C)CC[C@H](OC(C)=O)C(C)(C)C5CC[C@]43C)C1=C(C(C)C)C(=O)C2=O (some centres not stated) |  | 4.06 | 4.23 | 4.03 | 4.42 | 148 |  | 130 |  |  |  |  |
| CC(=O)OC[C@@]12CC[C@]3(C)C(CCC4[C@@]5(C)CC[C@H](OC(C)=O)C(C)(C)C5CC[C@]43C)C1=C(C(C)C)C(=O)C2 (some centres not stated) |  |  |  |  |  | > 250 |  | > 250 | > 250 | > 250 | > 250 | > 250 |
| CC(=O)OC[C@@]12CC[C@]3(C)C(CCC4[C@@]5(C)CC[C@H](OC(=O)CCl)C(C)(C)C5CC[C@]43C)C1=C(C(C)C)C(=O)C2=O (some centres not stated) |  |  |  |  |  | 170 |  | > 250 | 208 | > 250 | 242 | 231 |
| CCOC(=O)[C@@]12CC[C@]3(C)C(CCC4[C@@]5(C)CC[C@H](O)C(C)(C)C5CC[C@]43C)C1=C(C(C)C)C(=O)C2 (some centres not stated) | 4.72 | 4.48 | 4.77 | 4.89 | 4.74 |  | 4.10 |  |  |  |  |  |
| COC(=O)[C@@]12CC[C@]3(C)C(CCC4[C@@]5(C)CC[C@H](O)C(C)(C)C5CC[C@]43C)C1=C(C(C)C)C(=O)C2=O (some centres not stated) | 4.34 | 4.14 | 4.46 | 4.27 | 4.36 | 138 |  |  |  |  |  |  |
| COC(=O)[C@@]12CC[C@]3(C)C(CCC4[C@@]5(C)CC[C@H](OC(C)=O)C(C)(C)C5CC[C@]43C)C1=C(C(C)C)C(=O)C2 (some centres not stated) | 4.02 |  | 4.47 |  | 4.36 | 165 |  |  | 246 | 149 |  |  |
| CCOC(=O)[C@@]12CC[C@]3(C)C(CCC4[C@@]5(C)CC[C@H](O)C(C)(C)C5CC[C@]43C)C1=C(C(C)C)C(=O)C2=O (some centres not stated) | 4.07 |  |  |  |  | 140 |  |  | 165 | 176 | 210 | 239 |
| CC(=O)OC[C@@]12CC[C@]3(C)C(CCC4[C@@]5(C)CC[C@H](O)C(C)(C)C5CC[C@]43C)C1=C(C(C)C)C(=O)C2 (some centres not stated) | 4.23 |  | 4.41 | 4.03 |  |  | 4.07 |  | 163 |  | 250 |  |
| CC(=O)O[C@H]1CC[C@@]2(C)C(CC[C@]3(C)C2CCC2C4=C(C(C)C)C(=O)C[C@]4(C(=O)O)CC[C@]23C)C1(C)C (some centres not stated) |  |  |  |  |  | 128 |  | > 250 | 117 | 149 | > 250 | > 250 |
| C=C(C)[C@@H]1CC[C@]2(CO)CC[C@]3(C)[C@H](CC[C@@H]4[C@@]5(C)CC[C@H](O)C(C)(C)[C@@H]5CC[C@]43C)[C@@H]12 [BETULIN] |  |  |  |  |  | > 250 |  | > 250 | > 250 | > 250 | > 250 | > 250 |
